XiGFP reactiv – X-chromosome reactivation activator; XiGFP mouse fibroblasts, % GFP-positive cells imaging, 3 d; cells co-treated with 5-aza-dC sensitizer; scaled so ellipticine positive control = 100%; activation, % at 7.58 µM; 0.055% of 360,000 active; AID 743238;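 active = mean normalized replicate activation at least 10% and every replicate at or above 10%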;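 note: 0% = median of on-plate neutral control wells and 100% = ellipticine 6 µM median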
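System: 68-5-11 XiGFP fibroblast line; Timing: 3 days compound exposure; Compound dosing: one concentration, pinned; Benchmarks: positive control ellipticine, 6 µM final; Buffer or medium: DMEM containing 5-aza-dC.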
ABHD5-PLIN5 inh – blocks binding of human ABHD5 to perilipin-5; Q00G26+Q8WTS1; Split G. princeps luciferase complementation, luminescence, 4 h; inhibition, % at 4 µM; 0.78% of 360,000 active; AID 602281;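 active = inhibition above the mean inhibition across every tested compound plus 3 SD, cut at about 22% in these data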;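 note: 0% = DMSO only wells and the 100% control is not disclosed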
NadD block – inhibitors of Staphylococcus aureus NadD; purified NadD enzyme, colorimetric absorbance read-out; inhibition, % at 20 µM; 0.78% of 360,000 active; AID 602399; in the data active = inhibition above about 26%
Rpn11 block – blocks the human proteasome subunit Rpn11; human 26S proteasome, Ub4-pepOG fluorescence polarization; 20S core pre-blocked with epoxomicin; inhibition, % at 20 µM; 0.59% of 360,000 active; AID 588493;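 active = inhibition at 20 µM, scaled to each plate's controls, above about 33%, limit read from the data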
Target sequence (O00487 whole entry, looked up): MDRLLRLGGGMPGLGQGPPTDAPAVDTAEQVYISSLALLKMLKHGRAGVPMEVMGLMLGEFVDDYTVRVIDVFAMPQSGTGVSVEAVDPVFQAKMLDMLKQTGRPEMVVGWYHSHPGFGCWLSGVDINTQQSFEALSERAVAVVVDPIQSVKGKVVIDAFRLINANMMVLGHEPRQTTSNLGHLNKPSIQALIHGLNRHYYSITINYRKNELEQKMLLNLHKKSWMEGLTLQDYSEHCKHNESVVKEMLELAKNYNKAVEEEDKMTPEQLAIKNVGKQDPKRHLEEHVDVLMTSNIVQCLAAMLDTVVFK
Rin1-Abl PPI inh – inhibitors of human Rin1-Abl protein interaction; TR-FRET Rin1/Abl binding, biochemical; inhibition, % at 7.35 µM; 0.4% of 360,000 active; AID 588664; in the data active = inhibition above about 5%, passing the limit was not always enough
Rin1 Abl conf – confirmation of inhibitors of human Rin1-Abl interaction; shares compounds with Rin1-Abl PPI inh; TR-FRET Rin1-Abl binding, purified proteins; inhibition, % at 7.35 µM; 49% of 1,300 active
GFP quench – quenches GFP fluorescence, counter-screen for Rin1-Abl inhibitors | shares compounds with Rin1-Abl PPI inh | inhibitors/quenchers counterscreen | inhibition, % at 6.75 µM | 8.5% of 1,300 active;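 note: ABL1-eGFP fusion protein alone without its partner RIN1-SBP; 0% = protein with vehicle and 100% = wells lacking protein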
GFP quench dose – quenches GFP in dose response, Rin1-Abl counter-screen; shares compounds with Rin1-Abl PPI inh; GFP fluorescence interference/quenching counterscreen; IC50, µM; 230 tested, under 10 active; AID 602182; call rule not given here;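 note: ABL1-eGFP fusion protein alone without its RIN1 binding partner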
* hit, by the source's call; nt = not tested or not shown. A selection: hits, their analogues and other compounds. The true share with any hit is near 1.9%. Cut-off read from the data, not from the text of the source, unless noted: active = inhibition above about 6.5%; inactive = the rest.

SMILES | XiGFP reactiv | ABHD5-PLIN5 inh | NadD block | Rpn11 block | Rin1-Abl PPI inh | Rin1 Abl conf | GFP quench | others
COC(=O)c1sc(N2C(=O)C(O)=C(C(=O)c3ccc(C)o3)C2c2ccc([N+](=O)[O-])cc2)nc1C (stereo not drawn) | 0.0 | -6.0 | 17.0 | 14.0 | 4.0 | nt | nt
Cc1ccccc1Nc1nc(Nc2ccccc2C)nc(SC2=NCCS2)n1 | nt | 0.9 | 9.1 | 4.4 | -0.7 | nt | nt
COc1ccc(CNC(=O)c2ccc(NC(=O)CC3SC(N4CCCC4)=NC3=O)cc2)cc1 (stereo not drawn) | nt | 1.1 | 1.9 | 2.2 | 7.8* | 7.5* | -1.0
C[C@H](CO)N1C[C@H](C)[C@@H](CN(C)Cc2ccc(-c3ccccc3)cc2)Oc2c(NS(=O)(=O)c3ccc(F)cc3)cccc2C1=O | -0.5 | 6.4 | -3.0 | 3.0 | 9.1* | 9.2* | -1.3
Cc1ccc(C(=O)N/C(=C/c2ccco2)C(=O)Nc2cccc(C)c2)cc1 | nt | -2.2 | -4.8 | 25.3 | -1.5 | nt | nt
OC[C@H]1Nc2ccc(C#Cc3ccc(F)cc3)cc2[C@@H]2[C@H]1CCN2Cc1nccs1 | 0.3 | nt | nt | nt | nt | nt | nt
CCOC(=O)c1c(NC(=O)CSc2nnc(-c3ccc(OC)cc3)o2)sc2c1CCC2 | nt | -2.6 | -3.1 | 1.8 | -5.4 | nt | nt
OCCN1CCN(c2cnc(-c3ccsc3)cn2)CC1 | 0.2 | -0.8 | -2.5 | -0.5 | 6.3* | -4.1 | 0.9
COc1ccccc1C(=O)Nc1ccc2c(c1)C(=O)N(C)C[C@@H](OC)[C@@H](C)CN[C@@H](C)CO2 | 0.0 | nt | nt | nt | nt | nt | nt
C[C@H](CO)N1C[C@H](C)[C@H](CN(C)C(=O)C2CC2)Oc2ncc(C3=CCCC3)cc2C1=O | -1.3 | nt | nt | nt | nt | nt | nt
C[C@@H]1CN([C@@H](C)CO)C(=O)c2cccc(NS(=O)(=O)c3ccc(F)cc3)c2O[C@@H]1CN(C)Cc1ccc(-c2ccccc2)cc1 | -0.8 | nt | nt | nt | nt | nt | nt
CCn1c2ccccc2c2cc(CN3CCN(Cc4cc(OC)ccc4O)CC3)ccc21 | 0.0 | 9.2 | 1.4 | -0.2 | 5.4 | nt | nt
CC(=O)N(C)C[C@@H]1Oc2ccc(N)cc2C(=O)N(C)C[C@H]1C | 0.0 | nt | nt | nt | nt | nt | nt
O=C1C=CC(=O)c2c(O)c(N3CCN(CCOCCO)CC3)c(Br)c(O)c21 | -0.2 | -2.3 | 62.1* | -90.4 | 39.4* | 54.4* | 25.0*
Cc1cc(C(=O)N/N=C/c2ccc(O)c(O)c2O)c(C)n1-c1ccccc1 | 0.2 | -6.4 | 33.0* | 15.8 | 20.1* | 10.8* | 7.8*
C[C@@H]1O[C@@H](OC[C@H]2O[C@@H](Oc3c(-c4ccc(O)c(O)c4)oc4cc(O)cc(O)c4c3=O)[C@H](O)[C@@H](O)[C@@H]2O)[C@H](O)[C@H](O)[C@H]1O | -0.1 | -0.4 | -1.2 | -0.3 | 15.0* | 20.5* | 1.9 | GFP quench dose=>67.5
CCCCN(C)C(=O)c1ccc(Nc2nc(C(N)Cc3ccc(C(F)(F)F)cc3)cs2)nc1 (stereo not drawn) | 0.1 | -2.4 | 16.3 | -1.7 | 8.1* | 4.8 | -0.6
Cc1ccc(-c2nnc(-n3ncc(C#N)c3N)c3ccccc23)cc1C | 0.1 | 6.3 | 0.2 | -4.0 | 9.3* | -0.6 | -1.2
O=C(NCc1ccncc1)Nc1ccccc1 | nt | 2.9 | 3.6 | -4.5 | 54.0* | -1.1 | -1.0
CC(=O)N(C)C[C@H]1Oc2ncc(C#CC(C)(C)O)cc2C(=O)N([C@@H](C)CO)C[C@H]1C | 0.3 | nt | nt | nt | nt | nt | nt
Cc1noc(C)c1S(=O)(=O)Nc1ccc2c(c1)C(=O)N([C@@H](C)CO)C[C@@H](C)[C@@H](CN(C)C(=O)Nc1ccccc1)OCCCC[C@@H](C)O2 | 0.2 | nt | nt | nt | nt | nt | nt
CN(CC(=O)Nc1ccccn1)S(=O)(=O)c1ccc(Cl)cc1 | nt | -1.1 | -0.6 | -2.1 | 35.8* | -3.1 | -1.5
C[C@H]1CN([C@@H](C)CO)C(=O)c2cc(NC(=O)C3CCCCC3)ccc2O[C@H]1CN(C)C | 0.1 | nt | nt | nt | nt | nt | nt
COc1ccc(/C=C2\N=C3CCCCCN3C2=O)cc1OC | nt | -1.3 | 2.6 | -2.9 | -5.0 | nt | nt
O=C(Cc1csc(N2CCOCC2)n1)N/N=C/c1ccc(O)c(O)c1O | -0.1 | -14.7 | 8.1 | -1.2 | 29.6* | 27.9* | 9.0*
